DENV2 CPE: DENV2-induced cell death inhibition. CPE inhibition, % at 9.99 µM. 350,000 compounds, 1.7% hits. AID 651640. DENV2-infected cells, cytopathic effect rescue, plate reader; in the data active = CPE inhibition above about 20%, passing the limit was not always enough; inconclusive = no clear call, values can overlap the other calls; tested in BHK-21 cells;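 also: 0% = median of neutral control wells and 100% = median of positive control wells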
Cneo AK release: causes C. neoformans cell lysis; 360,000 compounds, 0.2% hits; lysis activity, % at 15 µM; adenylate kinase release luminescence, 4 h; normalised: neutral wells 0, clomiphene wells 100; AID 651654;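 active = mean lysis activity across replicates of at least 80%, whatever share of replicates individually reach that level; inactive = mean lysis activity below 80%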
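Assay system: log-phase C. neoformans yeast / Quantity: yeast cell density of 5 × 10^6 cells/mL / Medium: fresh YPD growth medium / Compound: single dose / Timing: static 4 h at 37 °C with compound, 1 h detection / Measured by: adenylate kinase release luminescence / Read-out: lysis from increased AK signal / Benchmarks: Clomiphene as positive lysis control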
rRNA inh HTS: inhibitors of bacterial rRNA selective over humanized ribosomes; E. coli WT GFP vs humanized-ribosome RFP mutants, fluorescence, 24 h; stronger effect = lower value; DMSO median 0, no signal -100; GFP signal change (wild-type ribosome), % (concentration not given with the values); 350,000 compounds, 1.6% hits; AID 720706;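 active = significant combined selectivity score with lowered wild-type GFP, culture density cut under 30%, mutant RFP and density less affected; inactive = any of these conditions unmet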
PfHsp90 set2: inhibits growth of yeast expressing Plasmodium falciparum Hsp90 | S. cerevisiae expressing PfHsp90, BacTiter-Glo ATP, 48 h; yeast lacking PDR1 and PDR3 efflux regulators | inhibition, % at 9.4 µM | 310,000 compounds, 0.32% hits;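 active = every replicate shows inhibition above about 80%, whatever the replicate mean, limit read from the data; inconclusive = mean inhibition reaches the set limit but some replicate falls short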;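 also: 0% = DMSO neutral controls and 100% = 20 µM radicicol positive controls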
AF4-AF9 inh: blocks AF4 peptide binding to human AF9 | P42568 | AlphaScreen, biotin-AF4 peptide binding to FLAG-AF9 | inhibition, % at 10 µM | 350,000 compounds, 0.47% hits;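 active = every replicate reaching a set inhibition limit, whatever the replicate mean, cut at about 25% in these data; inconclusive = mean inhibition reaches that limit but some replicates miss it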;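 also: 0% = plate neutral control median and 100% = total signal loss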
Target sequence (P42568 whole entry, looked up): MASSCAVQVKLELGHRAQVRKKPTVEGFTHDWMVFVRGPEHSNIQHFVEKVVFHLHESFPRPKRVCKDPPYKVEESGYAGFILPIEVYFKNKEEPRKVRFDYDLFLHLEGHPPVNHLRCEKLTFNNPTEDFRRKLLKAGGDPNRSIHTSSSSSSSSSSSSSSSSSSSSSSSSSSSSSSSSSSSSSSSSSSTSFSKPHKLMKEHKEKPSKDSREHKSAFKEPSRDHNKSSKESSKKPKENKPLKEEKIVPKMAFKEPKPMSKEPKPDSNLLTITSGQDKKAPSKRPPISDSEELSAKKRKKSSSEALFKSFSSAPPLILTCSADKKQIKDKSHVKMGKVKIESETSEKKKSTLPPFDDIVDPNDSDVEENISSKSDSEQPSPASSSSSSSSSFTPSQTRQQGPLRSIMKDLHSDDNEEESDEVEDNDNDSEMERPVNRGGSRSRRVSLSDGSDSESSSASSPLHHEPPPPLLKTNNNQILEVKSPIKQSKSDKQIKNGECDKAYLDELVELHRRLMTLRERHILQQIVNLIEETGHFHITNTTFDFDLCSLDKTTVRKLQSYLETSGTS
S100A4 MyoIIA: blocks human S100A4 binding to myosin IIA peptide. P26447. S100A4/TAMRA-MyoIIA peptide fluorescence polarization. inhibition, % at 10.7 µM. 360,000 compounds, 0.14% hits. AID 652163;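 active = mean inhibition of at least 70% across replicates, with every replicate also reaching that level; inconclusive = mean inhibition reaches 70% but some replicates fall short; inactive = mean inhibition below 70%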
Target sequence (P26447 whole entry, looked up): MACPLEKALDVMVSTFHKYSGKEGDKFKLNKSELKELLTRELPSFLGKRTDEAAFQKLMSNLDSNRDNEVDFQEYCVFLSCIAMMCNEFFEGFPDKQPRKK
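Test system – S100A4 monomer (human) · Compound – single-point compound testing · Schedule – 5 min incubation before reading · Probe or stimulus – TAMRA-labelled myosin IIA heavy-chain peptide probe, 5 nM · Benchmarks – neutral control DMSO, positive control TFP · Medium – Calcium-containing HEPES buffer, pH 7.2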
AID977621: growth inhibition of wild-type GFP E. coli, dose response, H69 mutant RFP, cherry-pick. shares compounds with rRNA inh HTS. E. coli wild-type GFP strain growth, fluorescence, 24 h. activity change, negative = inhibition at 50 µM. 1,900 tested, under 10 active;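 active = Wild-type ribosome reporter drop at least double the humanized mutant ribosome reporter drop, growth loss under a set limit; inconclusive = no clear call, values can overlap the other calls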;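 also: wild-type GFP and H69 mutant RFP strains grown together 50/50 in each well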
AID977628: E. coli growth inhibition, wild-type GFP versus h24 humanized RFP strain, dose response, h24 mutant RFP vs wild-type GFP, cherry-pick. E. coli WT GFP strain growth, fluorescence, 24 h. activity change, negative = inhibition at 50 µM. AID 977628. 1,900 tested, under 10 active. shares compounds with rRNA inh HTS;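 active = compound lowering the normal-ribosome reporter at least twice as much as the humanized-ribosome reporter, growth loss under a set limit; inconclusive = no clear call, values can overlap the other calls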;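 also: wild-type GFP and h24 humanized RFP strains co-cultured 1 to 1 per well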
Active calls of the source: *; ? = inconclusive; · = no result given; ! = not active in a repeat. Most compounds without a hit are left out; they make up all but 3.2% or so of the library.

SMILES	DENV2 CPE	Cneo AK release	rRNA inh HTS	PfHsp90 set2	AF4-AF9 inh	S100A4 MyoIIA	AID977621	AID977628
COc1ccc(C(=O)N2C[C@H]3[C@@H](c4ccccc42)[C@@H](CO)N3Cc2ccc(Cl)cc2)cc1	-13	-3	-51*	·	-1	15	·	?
COc1ccccc1CN(C)C[C@H]1OCc2cnnn2CCCC(=O)N([C@H](C)CO)C[C@H]1C	11	5	-2	·	-1	-10	·	·
CC(=O)NC1C(=O)N(CCN2CCOCC2)c2ccc(Br)cc21 (stereo not drawn)	1	0	16	-13	16	-3	·	·
COc1ccc(NC(=O)N(C)C[C@@H]2OCCCC[C@H](C)Oc3ccc(NC(=O)c4ccncc4)cc3C(=O)N([C@@H](C)CO)C[C@@H]2C)cc1	5	9	-1	·	·	·	·	·
COCc1ccc(C(=O)N2CCCC(C(=O)c3ccc(Cl)cc3C)C2)o1 (stereo not drawn)	-5	1	-26*	-67	0	-3	-1	-8.8
COc1ccc(-c2cc(C(=O)Nc3ccc(C(N)=O)cc3)c3ccccc3n2)cc1OC	4	·	-26*	-10	0	-2	-8.5	-5.4
CCC1=C(OC(=O)N(CC)CC)N2C(=O)OC(=NCCc3c[nH]c4ccccc34)[C@]2(C)[C@H]2C1=CC[C@H]1C(=O)N(CC(=O)OC)C(=O)[C@H]12	·	-2	·	-10	·	·	·	·
CCOC(=O)c1c(C)[nH]c(C)c1S(=O)(=O)NCCN1CCN(c2ccccc2F)CC1	-4	0	-16*	6	8	1	-6.3	-16
c1ccc(-c2nc(-c3cccnc3)cs2)cc1	-5	-3	-24*	-43	2	1	?	·
CO[C@@H]1CN(C)C(=O)c2cc(NC(=O)Nc3c(C)noc3C)ccc2OC[C@@H](C)N(CCC(F)(F)F)C[C@@H]1C	2	-5	1	·	-18	4	·	·
C=CCNC(=S)NC(=O)c1csc([N+](=O)[O-])c1	16	·	-7	-8	2	0	·	·
COc1cc(OC)nc(Oc2ccccc2C(=O)Oc2ccc(C)cc2)n1	-3	0	-24*	5	-8	4	-21	·
Cc1noc(C)c1S(=O)(=O)N(C)C[C@H]1Oc2ccc(NS(=O)(=O)c3ccccc3)cc2CC(=O)N([C@@H](C)CO)C[C@H]1C	-6	0	4	·	-2	-13	·	·
NC(=O)c1ccsc1NC(=O)COC(=O)CCOc1ccccc1	-5	0	-23*	-3	-1	20	-16	·
Cc1nn2c(C)c(C(=O)Nc3ccccc3)cnc2c1-c1ccccc1	42*	-1	-32*	17	1	1	8.6	-3.7
CCOC(=O)C1CCCN(Cc2c(Cl)cccc2Cl)C1 (stereo not drawn)	2	5	-23*	·	5	-3	-14	-11
O=C(CN1CCOCC1)N1CCCCN2[C@@H](CO)[C@H](c3ccc(C#Cc4ccccc4F)cc3)[C@@H]2C1	·	1	5	·	0	·	·	·
CC(=O)c1c(C)nn(CC(O)COc2ccc3c(c2)CCC3)c1C (stereo not drawn)	·	1	-22*	-6	-5	-16	-16	·
Cc1ccc(NC(=O)C2CCN(S(=O)(=O)c3ccc4c(c3)NC(=O)CO4)CC2)cc1	6	-1	-18*	-49	2	0	·	-17
CC(C)CN(C(=O)c1ccco1)c1nc2ccccc2s1	-2	·	-19*	-36	-1	-4	·	?
CN(C)S(=O)(=O)c1cccc(C(=O)OCC(=O)c2ccc3c(c2)NC(=O)CO3)c1	2	0	-27*	-8	3	4	-9.3	-9.2
COC(=O)C[C@H]1C[C@@H]2c3cc(NC(=O)Nc4ccc(C(F)(F)F)cc4)ccc3O[C@@H]2[C@H](CO)O1	-5	-4	-25*	·	-5	9	·	?
O=C1c2ccccc2C(=O)N1CCc1c[nH]c2ccccc12	-5	·	-21*	-20	5	-1	-6.8	·
O=C(c1ccccc1)N1N=C(c2cccs2)CC1c1ccccc1O (stereo not drawn)	-5	0	-21	3	7	-1	·	·
COc1ccc(CNC(=O)c2nc(S(=O)(=O)Cc3ccccc3)ncc2Cl)cc1	1	-2	-16*	9	-3	-2	-2.7	-4.8
SMILES	DENV2 CPE	Cneo AK release	rRNA inh HTS	PfHsp90 set2	AF4-AF9 inh	S100A4 MyoIIA	AID977621	AID977628
O=C(C[C@@H]1CC[C@H]2[C@@H](COC[C@H](O)CN2S(=O)(=O)c2ccccc2F)O1)NCc1ccccc1Cl	-16	0	-1	·	2	13	·	·
O=C(CN1CCOCC1)N1CC[C@@H]2[C@@H](CO)Nc3ccc(-c4ccccc4)cc3[C@@H]21	·	-1	-5	·	·	·	·	·
CN(C)C(=O)C[C@H]1CC[C@H]2[C@@H](COC[C@H](O)CN2S(=O)(=O)c2ccccc2)O1	-5	0	1	·	-3	-8	·	·
COc1ccccc1CC(=O)NCc1csc(-c2cccs2)n1	-1	1	-21*	·	0	-4	-11	5.7
COc1ccc(CN2[C@H](CO)[C@H]3c4ccccc4NC[C@H]32)cc1	10	-1	2	·	2	6	·	·
CN1CCN(CC(=O)c2cc(C(C)(C)C)c(O)c(C(C)(C)C)c2)CC1	-4	-3	-31*	12	10	-4	-2.8	-9.3
O=C(C[C@H]1CC[C@@H]2[C@H](COC[C@H](O)CN2Cc2cccc(Cl)c2)O1)N1CCOCC1	-2	-5	4	·	-2	7	·	·
COCc1cn(CC[C@@H]2CC[C@H](NC(=O)Nc3ccc4c(c3)OCO4)[C@H](CO)O2)nn1	-3	59	1	·	-3	7	·	·
CC(=O)c1ccc(N2CCN(C(=O)C3CCN(S(=O)(=O)c4ccc5c(c4)CC(C)N5C(C)=O)CC3)CC2)cc1 (stereo not drawn)	2	-18	-19*	4	1	34	-14	·
Cc1cccc(OCc2nnc(SCC(=O)Nc3ncc(C)s3)o2)c1	11	·	-34*	·	-2	3	·	-7.7
CCC(=O)N1[C@H](CO)[C@H]2c3ccccc3N(S(=O)(=O)c3ccc(F)cc3)C[C@H]21	2	7	0	·	-1	5	·	·
N#C[C@@H]1[C@H](c2ccccc2-c2ccc(F)cc2)[C@H](CO)N1C(=O)NC1CCCC1	-6	·	-9	·	2	-9	·	·
C[C@H]1CN([C@@H](C)CO)C(=O)CCCn2nncc2CO[C@@H]1CN(C)Cc1ccccc1C(F)(F)F	0	1	-18*!	·	3	0	-1.5	?
Cc1cccc(NC(=O)NC(C)CCc2ccccc2)c1 (stereo not drawn)	-2	0	·	2	-2	-8	·	·
Cc1noc(C)c1NC(=O)Nc1cccc2c1O[C@@H](CN(C)C(=O)Nc1ccc3c(c1)OCO3)[C@H](C)CN([C@@H](C)CO)C2=O	?	-3	2	·	0	-7	·	·
CC(C)CC#Cc1cnc2c(c1)C(=O)N([C@@H](C)CO)C[C@H](C)[C@H](CN(C)C(=O)c1cnccn1)O2	-7	4	3	·	-7	7	·	·
Cc1cccc(-n2cnc3cc([N+](=O)[O-])ccc32)c1	-4	10	-16*	-18	1	-3	-15	-15

Assay outcomes (PubChem)
